Bioassay records (PubChem BioAssay)
RanGTP-Imp inh – inhibitors of RanGTP-importin-beta interaction, primary screen, biochemical, FRET, CFP-Ran, YFP-importin-beta, homogeneous | Ran GTPase (GTP-bound) - importin-beta complex | cell-free CFP-Ran/YFP-importin-beta FRET ratio | inhibition, % (concentration not given with the values) | 1.1% of 300,000 active | AID 2216, 2009;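 active = more than half of the replicate wells show a fall in the fluorescence ratio signal beyond about 16%, limit read from the data, passing the limit was not always enough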;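 note: 0% = DMSO wells and 100% = Ran loaded with GDP instead of GTP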
Runt-SMMHC FRET – inhibitors of RUNX1 Runt–CBFb-SMMHC binding, primary screen, biochemical, FRET, Cerulean-Runt, Venus-CBFb-SMMHC, uHTS; Cerulean-Runt/Venus-CBFb-SMMHC FRET ratio 530/480, 1 h; inhibition, % at 20 µM; Runt-related transcription factor 1 (Homo sapiens) + Core-binding factor subunit beta …; 0.74% of 220,000 active;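 active = mean inhibition across duplicate retests at 20 µM reaching about 50%, limit read from the data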;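 note: 0% = DMSO wells and 100% = wells with excess untagged CBFb-SMMHC; inhibitors lower the FRET ratio by blocking Runt binding to CBFb-SMMHC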
TbHK1 inh – Trypanosoma brucei hexokinase 1 inhibitors, primary screen, biochemical, G6PDH-coupled NADH absorbance, MLSCN library. inhibition, % at 10 µM. 0.11% of 220,000 active. recombinant TbHK1, G6PDH-coupled NADH A340. hexokinase 1 [Trypanosoma brucei];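 active = inhibition of 50% or more in the single-dose primary screen; inactive = inhibition below 50%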
Hck-Nef inh – inhibitors of Nef-activated human Hck kinase, primary screen, biochemical, Z-Lyte FRET, 384-well, Hck-YEEI; Tyrosine-protein kinase HCK (Homo sapiens), P08631; Recombinant Hck-YEEI plus Nef, Z-Lyte FRET kinase assay; inhibition, % at 20 µM; 0.68% of 220,000 active; AID 463187, 2010;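 active = Hck-Nef kinase inhibition above about 50%, limit read from the data; inactive = inhibition below that limit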;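 note: 0% = DMSO with Hck plus Nef and 100% = Hck alone without Nef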
Target sequence (P08631 whole entry, looked up): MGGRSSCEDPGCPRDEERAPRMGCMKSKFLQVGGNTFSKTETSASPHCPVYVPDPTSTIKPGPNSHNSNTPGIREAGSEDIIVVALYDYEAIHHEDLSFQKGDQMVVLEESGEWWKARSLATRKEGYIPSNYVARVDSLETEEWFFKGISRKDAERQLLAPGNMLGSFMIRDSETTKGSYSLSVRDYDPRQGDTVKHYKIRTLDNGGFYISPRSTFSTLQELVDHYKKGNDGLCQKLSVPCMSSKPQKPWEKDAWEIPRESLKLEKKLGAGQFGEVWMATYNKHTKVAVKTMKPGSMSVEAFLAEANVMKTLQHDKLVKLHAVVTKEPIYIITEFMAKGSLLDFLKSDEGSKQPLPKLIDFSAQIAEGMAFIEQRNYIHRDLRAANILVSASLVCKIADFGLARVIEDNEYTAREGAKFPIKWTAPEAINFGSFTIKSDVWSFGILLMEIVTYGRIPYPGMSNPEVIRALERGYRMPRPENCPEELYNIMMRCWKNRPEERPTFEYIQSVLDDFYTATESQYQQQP
Runt-CBFb FRET – inhibitors of RUNX1 Runt–CBFb binding, primary screen, biochemical, FRET, Cerulean-Runt, Venus-CBFb, uHTS; Cerulean-Runt/Venus-CBFb FRET ratio 530/480, 1 h; 0.46% of 220,000 active; inhibition, % at 20 µM; AID 1496, 2009; Runt-related transcription factor 1 (Homo sapiens) + Core-binding factor subunit beta …;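 active = inhibition over about 50% at 20 µM in the single-dose screen, limit read from the data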;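 note: 0% = DMSO wells and 100% = excess unlabeled CBFb competitor control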
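System: Cerulean-labeled Runt domain protein | Quantity: 100 nM of each labeled protein | Schedule: 1 h compound exposure, room temperature | Detection: Fluorescence energy transfer, 422 nm excitation, 530/480 nm emission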
Hck-Nef confirm – retest of Hck:Nef kinase inhibitor hits, confirmation, biochemical, Z-Lyte FRET, 384-well, p-Tyr peptide counterscreen. shares compounds with Hck-Nef inh. Recombinant Hck-YEEI:Nef, Z-Lyte FRET kinase assay. calls only at 10 µM. 28% of 1,300 active;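 active = average inhibition of at least 50%, with Z-scores no higher than 3 in both the phospho-tyrosine peptide and fluorescence counterscreens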
* hit, by the source's call; i = inactive; ? = inconclusive; . = no result given; + = active, no number. Hits are enriched below; roughly 1.9% of the tested compounds scored in any of these assays.

SMILES | RanGTP-Imp inh | Runt-SMMHC FRET | TbHK1 inh | Hck-Nef inh | Runt-CBFb FRET | Hck-Nef confirm
COc1ccc(NC(=S)NNC(=O)c2ccco2)c(OC)c1 | 0 | . | . | . | . | .
CC(=O)c1ccc(NC(=O)C(C)Sc2n[nH]c(-c3cccnc3)n2)cc1 (stereo not drawn) | 1 | . | . | . | . | .
CNc1ccc(Br)cc(C(=O)/C=C/c2cccc(Cl)c2Cl)c1=O | . | -15 | 1 | 51* | 13 | i
CCOC(=O)C1(CC2CCCCO2)CCN(Cc2nc(C(C)C)cs2)CC1 (stereo not drawn) | 1 | 2 | -9 | 21 | -1 | .
O=C(N/N=C/c1ccc([N+](=O)[O-])o1)c1cc(-c2ccc(-c3ccccc3)cc2)nc2ccccc12 | 5 | -19 | -14 | 198* | -6 | i
COc1ccc2oc(/C=C/N(C)C)c(C(=O)c3ccc(Cl)cc3)c2c1 | 2 | -12 | -15 | 98* | 3 | i
CC(Oc1ccc(-c2ccccc2)cc1)C(=O)N/N=C/c1cccnc1 (stereo not drawn) | 0 | . | . | . | . | .
CCOc1ccc(NC2c3ccccc3C(=O)N2Cc2ccco2)cc1 (stereo not drawn) | 2 | -3 | 2 | 7 | 2 | .
NC(=S)N/N=C/c1coc2c(ccc3ccccc32)c1=O | -3 | -1 | 4 | 61* | 0 | +
CCCn1c(NC(=O)c2ccc(Cl)c(S(=O)(=O)N3CCCC3)c2)nc2ccccc21 | -1 | 4 | -10 | 73* | 1 | +
CCCNc1nc2nc3ccccn3c(=O)c2cc1C(=O)NCCN1CCOCC1 | 131* | . | . | . | . | .
c1ccc2nc3c(nc2c1)c1ccccc1n3CCN1CCOCC1 | ? | -8 | -23 | 6 | -4 | .
COc1ccc(Cl)cc1C(=O)Nc1cccc(-c2ccc3nncn3n2)c1 | 5 | 2 | -8 | -3 | 0 | .
Cc1cc(Br)c2c(c1)C(O)(N1CCCCC1C)C(=O)N2 (stereo not drawn) | -1 | 0 | 0 | 2 | -2 | .
COc1ccccc1CNC(=O)c1c(N)n(CCCN2CCOCC2)c2nc3ccccc3nc12 | 126* | 38 | -19 | 52* | 3 | i
C=CCNC(=S)N1CCN(Cc2ccc3c(c2)OCO3)CC1 | 6 | . | . | . | . | .
Cc1cc2nc(-c3ccc(SCC(=O)Nc4ccc(S(=O)(=O)NC5CC5)cc4)nc3)[nH]c2cc1C | 0 | -7 | -24 | 87* | -6 | +
Cc1ccc(OCC(=O)Nc2c(C)ccc3nsnc23)cc1 | 2 | . | . | . | . | .
CC(C)c1nc(SCC(=O)Nc2ccc3c(c2)OCCO3)n[nH]1 | 20* | -3 | -2 | 10 | 0 | .
CN1CCc2c(sc3c2C(=O)NC(c2cn(Cc4ccccc4)c4ccccc24)N3)C1 (stereo not drawn) | 60* | 70* | -8 | 14 | 63* | .
N#Cc1c(N)sc2c1CCN(CCc1ccccc1)C2 | 46* | 88* | -19 | -3 | 105* | .
CCC(Oc1ccccc1)C(=O)Nc1ccc(S(=O)(=O)Nc2cc(C)on2)cc1 (stereo not drawn) | -2 | . | . | . | . | .
COc1cc(/C=C/c2ccc3cccc(OC)c3n2)c(O)c([N+](=O)[O-])c1 | 0 | -1 | -19 | 69* | 0 | +
Fc1ccc(/C=N/Nc2ncnc3nc[nH]c23)cc1F | 1 | 2 | -45 | 68* | -5 | +
COc1ccc2cc(C#N)c(N3CCN(Cc4nnnn4CCC(C)C)CC3)nc2c1 | -5 | 0 | -4 | 0 | -4 | .
COc1cc(C2N3CC4(C)CN2CC(C)(C3)C4)ccc1O (stereo not drawn) | 0 | 6 | -41 | -1 | 2 | .
